# Calls of active or inactive are those of the source. The calls are words filed in the database; no cut-off is given here.
# Experiments:
# [1] = test system: HL-60; assay: Induction of cell cycle arrest in human HL60 cells assessed as accumulation at S phase at 10 uM after 12 hrs by propidium iodide staining based flow cytometry (reference value: 14.7 +/- 0.3%); assay type: functional
# [2] = test system: HL-60; assay: Induction of cell cycle arrest in human HL60 cells assessed as accumulation at S phase at 10 uM after 24 hrs by propidium iodide staining based flow cytometry (reference value: 17.9 +/- 0.6%); assay type: functional
# [3] = test system: HL-60; assay: Induction of cell cycle arrest in human HL60 cells assessed as accumulation at S phase at 1 uM after 48 hrs by propidium iodide staining based flow cytometry (reference value: 15.3 +/- 0.1%); assay type: functional
# [4] = test system: U-937; assay: Induction of cell cycle arrest in human U937 cells assessed as accumulation at S phase at 1 uM after 12 hrs by propidium iodide staining based flow cytometry (reference value: 20.5 +/- 0.8%); assay type: functional
# [5] = test system: U-937; assay: Induction of cell cycle arrest in human U937 cells assessed as accumulation at S phase at 3 uM after 12 hrs by propidium iodide staining based flow cytometry (reference value: 20.5 +/- 0.8%); assay type: functional
# [6] = test system: U-937; assay: Induction of cell cycle arrest in human U937 cells assessed as accumulation at S phase at 10 uM after 12 hrs by propidium iodide staining based flow cytometry (reference value: 20.5 +/- 0.8%); assay type: functional
# [7] = test system: HL-60; assay: Induction of cell cycle arrest in human HL60 cells assessed as accumulation at G2/M phase at 10 uM after 12 hrs by propidium iodide staining based flow cytometry (reference value: 18.5 +/- 0.5%); assay type: functional
# [8] = test system: HL-60; assay: Induction of cell cycle arrest in human HL60 cells assessed as accumulation at G2/M phase at 3 uM after 48 hrs by propidium iodide staining based flow cytometry (reference value: 17.9 +/- 0.7%); assay type: functional
# [9] = Cytotoxicity against human HL60 cells after 72 hrs by MTT assay; assay type: functional, cell-based; conditions: HL-60, 72 h
# How it was run: (§1)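 MTT colorimetric assay with 72 h continuous exposure. IC50 was fitted per experiment by non-linear regression. Values are means with SE from at least three independent experiments, each run in triplicate.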
# [10] = Cytotoxicity against human HL60/MX1 cells after 72 hrs by MTT assay; assay type: functional, cell-based; conditions: HL60/MX1, 72 h; how it was run: as §1
# [11] = test system: HL-60; assay: Induction of apoptosis in human HL60 cells assessed as DNA fragmentation at 30 uM after 24 hrs by ethidium bromide staining based agarose gel electrophoresis method; assay type: functional, cell-based
# How it was run: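 HL-60 cells were treated for 24 h. Genomic DNA was extracted, run on an agarose gel, stained with ethidium bromide and viewed under UV.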
# [12] = test system: HL-60; assay: Induction of cell cycle arrest in human HL60 cells assessed as accumulation at subG1 phase at 1 uM after 48 hrs by propidium iodide staining based flow cytometry (reference value: 3.7 +/- 0.1%); assay type: functional
# [13] = test system: HL-60; assay: Induction of cell cycle arrest in human HL60 cells assessed as accumulation at subG1 phase at 10 uM after 48 hrs by propidium iodide staining based flow cytometry (reference value: 3.7 +/- 0.1%); assay type: functional
# [14] = test system: U-937; assay: Induction of cell cycle arrest in human U937 cells assessed as accumulation at subG1 phase at 1 uM after 12 hrs by propidium iodide staining based flow cytometry (reference value: 4.6 +/- 0.9%); assay type: functional
# [15] = test system: U-937; assay: Induction of cell cycle arrest in human U937 cells assessed as accumulation at subG1 phase at 1 uM after 24 hrs by propidium iodide staining based flow cytometry (reference value: 3.9 +/- 0.8%); assay type: functional
# [16] = test system: U-937; assay: Induction of cell cycle arrest in human U937 cells assessed as accumulation at G2/M phase at 1 uM after 24 hrs by propidium iodide staining based flow cytometry (reference value: 22.8 +/- 1.6%); assay type: functional
# [17] = test system: U-937; assay: Induction of apoptosis in human U937 cells assessed as pro-caspase-9 processing at 3 and 10 uM after 6 to 24 hrs by immunoblotting method; assay type: functional, cell-based
# How it was run: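 Kinetic and dose-response experiment: cells were treated with the indicated concentrations and harvested at the indicated times. Pro-caspase-8 and -9 cleavage was detected by immunoblotting with antibodies that bind both the proenzyme and the cleaved fragments.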
# [18] = test system: MOLT-3; assay: Induction of apoptosis in human MOLT3 cells assessed as pro-caspase-6 cleavage by Western blotting method; assay type: functional, cell-based
# How it was run: (§2)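 Cells were exposed to a range of compound concentrations and harvested at 24 h. Lysates were immunoblotted for caspase proforms and cleaved forms, and for Bcl-2 family proteins.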
# [19] = test system: U-937; assay: Induction of apoptosis in human U937 cells assessed as pro-caspase-3 cleavage by Western blotting method; assay type: functional, cell-based; how it was run: as §2
# [20] = test system: MOLT-3; assay: Induction of apoptosis in human MOLT3 cells assessed as reduction in pro-caspase-4 level by Western blotting method; assay type: functional, cell-based; how it was run: as §2
# [21] = test system: MOLT-3; assay: Reduction in Bid expression in human MOLT3 cells by Western blotting method; assay type: functional, cell-based
# How it was run: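 Cells (HL-60, Molt-3 or U937) were incubated with increasing concentrations of compound and harvested at 24 h. Cell lysates were then immunoblotted for Bid and other Bcl-2 family members.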
# [22] = test system: HL-60; assay: Induction of apoptosis in human HL60 cells assessed as increase in caspase 3/7 activity DEVD-pNA substrate at 10 uM after 24 hrs; assay type: functional
# How it was run: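 Cells were given 10 µM for 24 h. Lysates were assayed for cleavage of DEVD-pNA (caspase-3/7), IETD-pNA (caspase-8) and LEHD-pNA (caspase-9). Results are expressed as fold over control, from three independent experiments in triplicate.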
# [23] = target: c-Jun N-terminal kinase, JNK (Homo sapiens) (UniProt P45983+P53779+P45984); assay: Increase in JNK/SAPK phosphorylation in human HL60 cells at 10 to 30 uM after 2 to 6 hrs by Western blotting method; assay type: cell-based; conditions: HL-60
# How it was run: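 HL-60 cells were incubated for a time course. Extracts were immunoblotted with phospho-specific antibodies for ERK 1/2, JNK/SAPK and p38MAPK. Membranes were then stripped and reprobed for the total kinases as loading controls.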
# [24] = test system: HL-60; assay: Induction of apoptosis in human HL60 cells in presence of 10 uM MEK1/2 inhibitor PD98059 after 24 hrs by propidium iodide staining based flow cytometry; assay type: functional
# [25] = test system: HL-60; assay: Increase in DR5 expression in human HL60 cells at 10 30 uM after 24 hrs by immunoblotting method; assay type: functional, cell-based
# How it was run: (§3)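 HL-60 and U937 cells were treated with increasing concentrations for 24 h. Lysates were immunoblotted for TRAIL, DR4 and DR5.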
# [26] = test system: U-937; assay: Increase in DR4 expression in human U937 cells at 10 30 uM after 24 hrs by immunoblotting method; assay type: functional, cell-based; how it was run: as §3
# [27] = test system: HL-60; assay: Induction of cell cycle arrest in human HL60 cells assessed as accumulation at G1 phase at 10 uM after 48 hrs by propidium iodide staining based flow cytometry (reference value: 60.4 +/- 0.4%); assay type: functional
# [28] = test system: U-937; assay: Induction of cell cycle arrest in human U937 cells assessed as accumulation at G1 phase at 3 uM after 12 hrs by propidium iodide staining based flow cytometry (reference value: 45.8 +/- 0.8%); assay type: functional
# [29] = test system: U-937; assay: Induction of cell cycle arrest in human U937 cells assessed as accumulation at G1 phase at 1 uM after 24 hrs by propidium iodide staining based flow cytometry (reference value: 49.8 +/- 1.5%); assay type: functional
# [30] = test system: U-937; assay: Induction of cell cycle arrest in human U937 cells assessed as accumulation at G1 phase at 1 uM after 48 hrs by propidium iodide staining based flow cytometry (reference value: 51.9 +/- 0.9%); assay type: functional
structure (smiles),measurement,setting,value
O=c1c(O)c(-c2ccc(Br)cc2)oc2ccccc12,Activity,[1],15.9%
same,Activity,[2],24.1%
same,Activity,[3],15.5%
same,Activity,[4],21.5%
same,Activity,[5],22.4%
same,Activity,[6],24.9%
same,Activity,[7],13.4%
same,Activity,[8],18%
same,IC50,[9],3.3 µM
same,IC50,[10],6.5 µM
same,Activity,[11],Active
same,Activity,[12],3.4%
same,Activity,[13],56.7%
same,Activity,[14],3.3%
same,Activity,[15],3.7%
same,Activity,[16],25.2%
same,Activity,[17],Active
same,Activity,[18],Active
same,Activity,[19],inactive
same,Activity,[20],Active
same,Activity,[21],Active
same,fold change (FC),[22],4.5
same,Activity,[23],Active
same,fold change (FC),[24],2
same,Activity,[25],Active
same,Activity,[26],Active
same,Activity,[27],18.4%
same,Activity,[28],46.6%
same,Activity,[29],47.4%
same,Activity,[30],49%
